# From ChEMBL document CHEMBL1132976, “Biarylcarbamoylindolines are novel and selective 5-HT(2C) receptor inverse agonists: identification of 5-methyl-1-[[2-[(2-methyl-3-pyridyl)oxy]- 5-pyridyl]carbamoyl]-6-trifluoromethylindoline (SB-243213) as a potential antidepressant/anxiolytic agent” (J Med Chem, 2000)
# Active and inactive are the calls of the source. The calls are words filed in the database; no cut-off is given here.
# How the values were obtained:
# [1] = molecular target: T1, 5-hydroxytryptamine receptor 2B (Homo sapiens, UniProt P41595); assay: Binding affinities towards human cloned 5-hydroxytryptamine 2B receptor in HEK293 cells using [3H]5-HT as radioligand.; assay type: cell-based
# In short: (§1)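 Competition binding at human cloned receptors expressed in HEK 293 cells. Radioligands: [3H]ketanserin for 5-HT2A, [3H]5-HT for 5-HT2B, [3H]mesulergine for 5-HT2C. Values are pKi, given as the mean of at least two determinations, each within 0.2 log unit of the mean.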
# Cytochrome P450 2C9 = Cytochrome P450 2C9 (Homo sapiens, UniProt P11712); assay: Inhibition of heterologously expressed human cytochrome P450 2C9; assay type: ADME
# Cytochrome P450 1A2 [2] = molecular target: T2, Cytochrome P450 1A2 (Homo sapiens, UniProt P05177); assay: Inhibition of heterologously expressed human cytochrome P450 1A2.; assay type: ADME
# T2 sequence (P05177 whole entry): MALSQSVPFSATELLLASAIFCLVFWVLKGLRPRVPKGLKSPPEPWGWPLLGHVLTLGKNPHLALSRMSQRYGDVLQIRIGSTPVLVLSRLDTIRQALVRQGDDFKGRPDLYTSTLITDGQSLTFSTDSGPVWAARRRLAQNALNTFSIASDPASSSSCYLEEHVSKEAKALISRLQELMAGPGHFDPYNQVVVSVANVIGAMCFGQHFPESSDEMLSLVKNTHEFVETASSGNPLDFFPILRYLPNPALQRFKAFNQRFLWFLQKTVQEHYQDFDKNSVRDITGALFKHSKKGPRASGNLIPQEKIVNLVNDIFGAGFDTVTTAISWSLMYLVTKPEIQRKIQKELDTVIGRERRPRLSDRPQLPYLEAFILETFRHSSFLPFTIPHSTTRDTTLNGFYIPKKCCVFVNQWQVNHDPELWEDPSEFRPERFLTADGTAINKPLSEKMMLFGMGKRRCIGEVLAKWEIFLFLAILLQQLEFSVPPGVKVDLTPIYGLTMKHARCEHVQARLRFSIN
# In short: (§2)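 Heterologously expressed human CYP1A2 in an isoform-selective assay. Substrate: caffeine N3-demethylation at 500 µM, at the substrate Km.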
# Cytochrome P450 3A4 = Cytochrome P450 3A4 (Homo sapiens, UniProt P08684); assay: Inhibition of heterologously expressed human cytochrome P450 3A4; assay type: ADME
# [3] = molecular target: T3, 5-hydroxytryptamine receptor 2A (Homo sapiens, UniProt P28223); assay: Binding affinity towards human cloned 5-hydroxytryptamine receptor 2A in HEK293 cells, using [3H]ketanserin as radioligand.; assay type: cell-based; in short: as §1
# Cytochrome P450 2C19 = Cytochrome P450 2C19 (Homo sapiens, UniProt P33261); assay: Inhibition of heterologously expressed human cytochrome P450 2C19; assay type: ADME
# [4] = molecular target: Serotonin receptor (2b and 2c) (Homo sapiens) (UniProt P41595+P28335); assay: Selectivity index determined from the binding affinities of 5-HT2C and 5-HT2B.; assay type: protein assay
# Cytochrome P450 2D6 = Cytochrome P450 2D6 (Homo sapiens, UniProt P10635); assay: Inhibition of heterologously expressed human cytochrome P450 2D6; assay type: ADME
# Rattus norvegicus [5] = assay: Dose required to reverse mCPP induced hypolocomotion in rat after oral administration.; assay type: functional; conditions: read-out: ID50 (the source's name)
# In short: (§3)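 Rat hypolocomotion model. The test compound was given orally, and mCPP was given at 7 mg/kg ip 30 min before the test. ID50 (mg/kg po) is the dose that reverses mCPP-induced hypolocomotion by 50%.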
# [6] = molecular target: T4, 5-hydroxytryptamine receptor 2C (Homo sapiens, UniProt P28335); assay: Binding affinity towards human cloned 5-hydroxytryptamine receptor 2C in HEK293 cells, using [3H]mesulergine as radioligand.; assay type: cell-based; in short: as §1
# T4 sequence (P28335 whole entry): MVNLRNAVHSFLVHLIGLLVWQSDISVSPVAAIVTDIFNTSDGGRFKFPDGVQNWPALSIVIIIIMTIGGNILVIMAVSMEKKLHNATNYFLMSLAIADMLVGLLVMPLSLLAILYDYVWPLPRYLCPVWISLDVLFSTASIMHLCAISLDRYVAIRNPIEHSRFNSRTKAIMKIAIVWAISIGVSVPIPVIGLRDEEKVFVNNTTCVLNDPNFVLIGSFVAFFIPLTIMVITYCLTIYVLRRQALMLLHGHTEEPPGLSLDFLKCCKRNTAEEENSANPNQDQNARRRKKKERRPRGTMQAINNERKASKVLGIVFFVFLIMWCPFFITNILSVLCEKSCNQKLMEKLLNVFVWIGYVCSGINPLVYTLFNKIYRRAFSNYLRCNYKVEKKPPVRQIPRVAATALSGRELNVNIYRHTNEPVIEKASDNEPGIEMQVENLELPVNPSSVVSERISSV
# [7] = molecular target: Serotonin 2 receptors; 5-HT2a & 5-HT2c (Homo sapiens) (UniProt P28223+P28335); assay: Selectivity index determined from binding affinities of 5-HT2C and 5-HT2A.; assay type: protein assay
# Rattus norvegicus [8] = assay: Dose required to reverse mCPP induced hypolocomotion in rats after oral administration; NA=inactive; assay type: functional, organism-based; in short: as §3
# [9] = molecular target: T1, 5-hydroxytryptamine receptor 2B; assay: Displacement of [3H]5-HT from human 5-hydroxytryptamine 2B receptor expressed in HEK293 cells; assay type: cell-based; in short: as §1
# Rattus norvegicus [10] = assay: Dose required to reverse mCPP induced hypolocomotion in rats after oral administration; assay type: functional; in short: as §3
# Cytochrome P450 1A2 [11] = molecular target: T2, Cytochrome P450 1A2; assay: Inhibition of heterologously expressed human cytochrome P450 1A2; assay type: ADME; in short: as §2
# Rattus norvegicus [12] = assay: Dose required to reverse mCPP induced hypolocomotion in rats after oral administration; IA=inactive; assay type: functional, organism-based; in short: as §3
# [13] = molecular target: T1, 5-hydroxytryptamine receptor 2B; assay: Displacement of [3H]5-HT from human 5-hydroxytryptamine 2B receptor expressed in HEK293 cells; compound is insoluble; assay type: cell-based; in short: as §1
# [14] = molecular target: T5, 5-hydroxytryptamine receptor 2C (Homo sapiens) (UniProt P28335); assay: Displacement of [3H]mesulergine from human 5-hydroxytryptamine 2C receptor expressed in HEK293 cells; compound insoluble; assay type: cell-based; in short: as §1
# T5 sequence (whole entry): T4 sequence (P28335 whole entry)
# [15] = molecular target: T3, 5-hydroxytryptamine receptor 2A; assay: Displacement of [3H]ketanserin from human 5-hydroxytryptamine 2A receptor expressed in HEK293 cells; compound is insoluble; assay type: cell-based; in short: as §1
# T1 sequence (P41595 whole entry): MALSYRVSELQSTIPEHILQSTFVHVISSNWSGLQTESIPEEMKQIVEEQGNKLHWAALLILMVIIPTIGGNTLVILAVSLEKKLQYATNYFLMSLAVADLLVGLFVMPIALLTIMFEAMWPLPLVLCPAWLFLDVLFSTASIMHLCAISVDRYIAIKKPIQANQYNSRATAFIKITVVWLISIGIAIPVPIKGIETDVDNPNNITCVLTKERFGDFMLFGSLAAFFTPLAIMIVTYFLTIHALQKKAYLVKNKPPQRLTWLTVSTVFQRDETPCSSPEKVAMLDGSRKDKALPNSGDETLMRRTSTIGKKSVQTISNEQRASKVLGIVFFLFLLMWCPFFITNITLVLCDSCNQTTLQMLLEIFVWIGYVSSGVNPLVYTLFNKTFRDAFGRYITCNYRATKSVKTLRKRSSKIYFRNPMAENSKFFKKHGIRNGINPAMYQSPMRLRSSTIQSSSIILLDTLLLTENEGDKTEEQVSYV
# Sequence of Serotonin 2 receptors; 5-HT2a & 5-HT2c (Homo sapiens) (P28223 whole entry, looked up, one chain of several): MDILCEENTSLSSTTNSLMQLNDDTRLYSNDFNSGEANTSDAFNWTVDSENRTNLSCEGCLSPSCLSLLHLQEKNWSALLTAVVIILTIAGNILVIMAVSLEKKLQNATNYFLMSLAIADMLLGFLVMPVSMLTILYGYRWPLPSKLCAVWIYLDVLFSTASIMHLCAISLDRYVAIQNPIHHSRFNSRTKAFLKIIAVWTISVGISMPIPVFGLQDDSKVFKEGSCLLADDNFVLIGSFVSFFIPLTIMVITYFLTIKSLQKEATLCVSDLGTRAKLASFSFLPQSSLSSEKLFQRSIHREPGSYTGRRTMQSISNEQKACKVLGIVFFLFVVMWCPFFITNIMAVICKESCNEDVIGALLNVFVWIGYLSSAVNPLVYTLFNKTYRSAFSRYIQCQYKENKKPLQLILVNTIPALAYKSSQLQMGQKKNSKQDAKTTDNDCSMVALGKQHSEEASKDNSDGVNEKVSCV
# T3 sequence (P28223 whole entry): as the sequence (P28223 whole entry, looked up, one chain of several) above
# Sequence of Cytochrome P450 2C9 (P11712 whole entry): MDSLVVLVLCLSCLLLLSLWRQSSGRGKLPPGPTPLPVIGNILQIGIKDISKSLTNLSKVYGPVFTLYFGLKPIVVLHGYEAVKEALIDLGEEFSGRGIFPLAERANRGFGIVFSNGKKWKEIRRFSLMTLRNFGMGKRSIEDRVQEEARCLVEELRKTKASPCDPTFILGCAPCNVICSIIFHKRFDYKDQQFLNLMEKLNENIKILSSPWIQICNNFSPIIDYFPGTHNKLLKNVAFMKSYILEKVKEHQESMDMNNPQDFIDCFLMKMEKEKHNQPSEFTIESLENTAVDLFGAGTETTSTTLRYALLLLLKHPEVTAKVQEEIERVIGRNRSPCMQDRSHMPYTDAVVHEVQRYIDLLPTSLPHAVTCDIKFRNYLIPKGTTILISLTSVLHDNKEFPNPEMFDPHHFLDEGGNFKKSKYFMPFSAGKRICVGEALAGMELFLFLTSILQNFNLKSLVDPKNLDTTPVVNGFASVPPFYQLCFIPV
# Sequence of Cytochrome P450 3A4 (P08684 whole entry): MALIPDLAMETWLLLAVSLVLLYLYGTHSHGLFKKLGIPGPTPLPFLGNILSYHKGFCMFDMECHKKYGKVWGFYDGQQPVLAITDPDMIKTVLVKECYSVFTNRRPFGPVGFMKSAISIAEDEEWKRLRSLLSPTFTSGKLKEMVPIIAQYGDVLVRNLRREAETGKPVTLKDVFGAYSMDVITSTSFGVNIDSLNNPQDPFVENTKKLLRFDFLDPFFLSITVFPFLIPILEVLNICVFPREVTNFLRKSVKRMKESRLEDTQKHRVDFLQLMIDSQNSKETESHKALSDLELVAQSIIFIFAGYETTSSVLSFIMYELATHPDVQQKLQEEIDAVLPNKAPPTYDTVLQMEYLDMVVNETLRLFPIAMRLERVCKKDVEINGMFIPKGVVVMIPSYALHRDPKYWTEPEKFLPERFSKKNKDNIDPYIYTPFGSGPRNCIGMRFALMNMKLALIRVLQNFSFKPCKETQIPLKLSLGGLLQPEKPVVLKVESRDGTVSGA
# Sequence of Cytochrome P450 2C19 (P33261 whole entry): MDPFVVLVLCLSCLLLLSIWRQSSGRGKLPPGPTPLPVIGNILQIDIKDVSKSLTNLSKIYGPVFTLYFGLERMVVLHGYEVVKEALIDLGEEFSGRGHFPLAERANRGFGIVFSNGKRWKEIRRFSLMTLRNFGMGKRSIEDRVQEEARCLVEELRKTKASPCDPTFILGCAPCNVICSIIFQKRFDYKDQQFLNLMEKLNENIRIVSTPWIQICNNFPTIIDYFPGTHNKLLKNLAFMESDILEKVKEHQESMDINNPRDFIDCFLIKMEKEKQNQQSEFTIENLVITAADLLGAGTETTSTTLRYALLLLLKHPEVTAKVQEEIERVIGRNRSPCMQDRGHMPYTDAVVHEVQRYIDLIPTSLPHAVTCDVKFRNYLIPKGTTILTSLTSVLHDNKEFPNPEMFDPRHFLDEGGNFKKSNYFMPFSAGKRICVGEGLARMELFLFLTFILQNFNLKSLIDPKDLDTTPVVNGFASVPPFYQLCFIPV
# Sequence of Cytochrome P450 2D6 (P10635 whole entry): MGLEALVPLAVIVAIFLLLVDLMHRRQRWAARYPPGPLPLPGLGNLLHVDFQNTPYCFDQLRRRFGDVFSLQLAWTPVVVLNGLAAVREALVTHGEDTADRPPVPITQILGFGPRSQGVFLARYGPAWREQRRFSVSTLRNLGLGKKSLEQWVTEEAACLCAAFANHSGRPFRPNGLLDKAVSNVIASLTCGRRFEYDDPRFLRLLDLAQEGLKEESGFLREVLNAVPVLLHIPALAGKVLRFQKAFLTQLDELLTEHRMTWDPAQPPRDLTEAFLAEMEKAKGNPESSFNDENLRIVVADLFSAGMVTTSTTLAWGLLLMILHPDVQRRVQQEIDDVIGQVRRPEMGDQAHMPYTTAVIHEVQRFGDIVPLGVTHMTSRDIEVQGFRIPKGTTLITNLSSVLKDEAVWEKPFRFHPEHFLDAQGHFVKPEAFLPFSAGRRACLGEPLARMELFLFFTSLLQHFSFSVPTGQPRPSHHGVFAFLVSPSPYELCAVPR
SMILES,Ki [1] [nM],IC50 (Cytochrome P450 2C9) [nM],IC50 (Cytochrome P450 1A2 [2]) [nM],IC50 (Cytochrome P450 3A4) [nM],Ki [3] [nM],IC50 (Cytochrome P450 2C19) [nM],Selectivity [4],IC50 (Cytochrome P450 2D6) [nM],ED50 (Rattus norvegicus [5]) [mg/kg],Ki [6] [nM],Selectivity [7],ED50 (Rattus norvegicus [8]),Ki [9] [nM],ED50 (Rattus norvegicus [10]) [mg/kg],IC50 (Cytochrome P450 1A2 [11]) [nM],ED50 (Rattus norvegicus [12]),Log Ki [13],Log Ki [14],Log Ki [15]
COc1cc2c(cc1C(F)(F)F)N(C(=O)Nc1cc(F)cc(-c3cccnc3)c1)CC2,10,82000,28000,9000,126,> 100000,10,21000,0.7,1,130,,,,,,,,
COc1cc2c(cc1C(F)(F)F)N(C(=O)Nc1ccc(-c3cccnc3)nc1)CC2,,,7000,,> 10000,,2,,,5.01,> 2000,inactive,10,,,,,,
COc1cc2c(cc1C(F)(F)F)N(C(=O)Nc1cncc(-c3cnccc3C)c1)CC2,,,200,,100,,15,,,0.398,250,,6.31,5,,,,,
Cc1cc2c(cc1C(F)(F)F)N(C(=O)Nc1ccc(Oc3cccnc3C)nc1)CC2 [SB-243213],100,23000,,> 100000,158,> 100000,100,> 100000,0.7,1,160,,,,> 100000,,,,
COc1cc2c(cc1C(F)(F)F)N(C(=O)Nc1ccc(C(C)(C)C)c(-c3cccnc3)c1)CC2,39.8,,,,1000,,13,,,3.16,320,,,,,inactive,,,
COc1cc2c(cc1C(F)(F)F)N(C(=O)Nc1ccc(-c3ccccc3)nc1)CC2,,,,,,,,,,,,,,,,,Insoluble,Insoluble,Insoluble
